The full list was thinned out, with hits kept by preference.
Glyco luc inh: blocks N-linked glycosylation in D54 reporter cells | D54 ERlucT glycosylation luciferase reporter, 24 h; percent of 100 nM tunicamycin response | reporter increase, % at 12.5 µM | 360,000 compounds, 0.23% hits | AID 588692;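 active = mean luciferase reporter signal, scaled so untreated is 0 and the glycosylation-blocking control 100, at or above a set limit in every replicate; inconclusive = mean reaches the limit but not every replicate does; inactive = mean below the limit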;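 note: luciferase carries N-glycosylation sites so blocking glycosylation raises the light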
T cell HTS: T cell immune modulators affecting CD8 T cell-vesicle binding. AID 2052. 330,000 compounds, 0.068% hits. response (vesicle binding), % at 7 µM. 2C CD8+ T cell-vesicle binding, flow cytometry; stronger effect = lower value;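 active = response, share of CD8 T cells binding vesicles, and their 90th percentile fluorescence all below set limits, cut at about 80% in these data, passing the limit was not always enough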;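 note: values below 100% mean blocked vesicle binding to the CD8+ T cells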
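incubation = binding step 1.5 h, 37 °C, antibody labelling 20 min, ice | test system = 2C mouse CD8+ T cells | read-out basis = percent CD8+ FL2 mean versus row control | controls = Peptide-free naked vesicles (low) and QL9 vesicles with 0.7% DMSO vehicle (high) | detection = flow cytometry of vesicle-bound cells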
ALR H2O2 inh: human ALR oxidase inhibition via reduced H2O2. P55789. purified ALR, DTT oxidation, H2O2 HRP-luminol luminescence. inhibition, % (test concentration not listed). 290,000 compounds, 3.8% hits;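 active = mean replicate inhibition above about 79%, with every replicate also reaching it, limit read from the data; inconclusive = only one of the two criteria met; inactive = mean below limit and not every replicate reaching it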
Target sequence (P55789 whole entry, looked up): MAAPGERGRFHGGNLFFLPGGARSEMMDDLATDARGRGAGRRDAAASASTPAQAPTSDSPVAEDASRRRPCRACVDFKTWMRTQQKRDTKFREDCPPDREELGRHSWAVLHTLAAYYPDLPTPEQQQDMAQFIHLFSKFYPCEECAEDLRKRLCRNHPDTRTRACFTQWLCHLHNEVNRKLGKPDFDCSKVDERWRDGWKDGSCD
Numbers stand for hits; – = inactive; ? = inconclusive; · = no result given.

SMILES	Glyco luc inh	T cell HTS	ALR H2O2 inh
CSc1nsc(SCC(=O)Nc2cccc(NC(C)=O)c2)n1	–	–	99
O=C(COc1ncnc2scc(-c3ccccc3)c12)NCCN1C(=O)CSC1=O	·	–	–
Cc1cc(C(=O)N2CCCC(N3CCN(c4cccc(Cl)c4)CC3)C2)no1 (stereo not given)	–	–	80
CCOC(=O)c1c(C)n(C(=O)c2ccco2)c(=O)n1C(=O)c1ccco1	–	–	96.8
O=C1CCCC2=C1C(c1ccc(Br)cc1)c1c([nH]c(=S)[nH]c1=O)N2 (stereo not given)	–	–	83
Cc1cccn2c(=O)c3cc(C#N)c(=NC(=O)c4ccccc4)n(Cc4ccco4)c3nc12	–	–	89
COc1ccc(C2=CC(=O)CCC2)cc1	–	·	–
O=C(c1cc(-c2ccc3c(c2)OCO3)on1)N1CCN(c2ccccc2)CC1	–	–	–
Nc1nc(-c2cc3c(cc2Cl)OCCO3)cs1	–	–	99
Cc1ccc(S(=O)(=O)NCc2ccc(C(=O)N3CCN(c4ccc([N+](=O)[O-])cc4)CC3)cc2)cc1	–	–	–
Cc1ccc(/C=N/n2c(-c3cccc(Cl)c3)n[nH]c2=S)o1	–	–	–
Nc1nc(N)nc(-c2cc(O)ccc2O)n1	–	–	91
CCOc1ccc(C(=O)CSCC(=O)O)cc1	–	–	98
CCOc1cc(CNc2ccccc2SC)ccc1O	·	–	80
CCCCCCCCCCCCN1[C@@H](CC(C)=O)c2cc(C(F)(F)F)ccc2S1(=O)=O	–	·	–
NNC(=O)c1ccc2[nH]c3c(c2c1)CCCC3	–	–	·
CCOC(=O)C1C(=O)C(=O)N(Cc2ccccc2)C1C(=O)OCC (stereo not given)	–	·	·
COc1ccc(CNC(=O)c2cccc3c(-c4ccc(F)c(F)c4)coc23)cc1OC	–	·	·
Nc1ccc2nc(Cc3ccccc3)[nH]c2c1	–	–	100.2
Cc1cccc(C)c1NC(=O)CN(C)C(C)C(=O)NCC(=O)Nc1ccc(F)c(F)c1F (stereo not given)	–	–	–
O=C(NC1CCN(Cc2ccccc2)CC1)c1ccc2c(c1)[nH]c(=O)n2Cc1ccc(F)cc1	–	–	–
COc1ccc(/C=N/NC(=O)C2COc3ccccc3O2)cc1OC (stereo not given)	–	–	–
COc1ccc(NCc2nnc(SCC(=O)Nc3cccc(C)c3)o2)cc1	–	–	99
O=c1[nH]c(/C=C\c2cccc(F)c2)nc(O)c1[N+](=O)[O-]	–	–	91
c1cncc(CN2CCN(c3cc(-c4cnc5ccccc5c4)nc4ccnn34)CC2)c1	–	·	·
SMILES	Glyco luc inh	T cell HTS	ALR H2O2 inh
O=C(NCc1ccco1)c1cc(Cl)nc(Cl)c1	–	–	–
COC(=O)NCC(c1cccnc1)N1CCN(c2ccccc2F)CC1 (stereo not given)	–	–	–
CCOC(=O)N1CCN(C(=O)CSCC(=O)Nc2nc(-c3ccc(-c4ccccc4)cc3)cs2)CC1	–	–	–
CN(C)c1ccc(C2CC(=O)OC3=C2C(=O)CC(C)(C)C3)cc1 (stereo not given)	–	–	99
COc1ccc(/C=N/N2CCN(Cc3ccc(C)cc3)CC2)cc1Br	–	–	–
N#CCNC1CC(=O)N(c2ccccc2)C1=O (stereo not given)	–	–	·
O=C(Nc1ccc(N2CCOCC2)cc1N1CCOCC1)c1ccc(F)cc1	–	–	–
O=C(CSc1nnc2ccc(-c3ccccn3)nn12)Nc1ccc(F)cc1F	–	–	–
CCOC(=O)N1CCN(C(=O)c2c[nH]c3ccc(S(=O)(=O)N(C)c4ccc(OCC)cc4)cc3c2=O)CC1	–	–	–
COc1ccc(NC2CCCN(C(=O)CCCn3cncn3)C2)cc1OC (stereo not given)	–	–	94
Cc1ccc(OCC(=O)NCCNC(=O)c2ccco2)cc1	–	–	–
CCN(CC)CCNC(=S)Nc1ccc2nc(N3CCN(C)CC3)cc(C)c2c1	–	–	–
Cc1cc2n(n1)C(c1ccccc1Cl)Nc1ccccc1-2 (stereo not given)	–	–	98
Cc1nc(N/N=C/c2ccc(O)cc2O)cc(N2CCOCC2)n1	–	–	95
CCN(CC)c1ccc([C@H]2[C@@H]3CCCC[C@]3(O)CCN2CC(=O)NCc2ccco2)cc1	–	–	99.0
COc1ccccc1N1CCN(C2CCCN(C(=O)CCc3cnccn3)C2)CC1 (stereo not given)	–	–	–
O=C(Cc1ccc(N2CCNC2=O)cc1)N1CCCC(Nc2ccc(F)c(F)c2)C1 (stereo not given)	–	–	–
Cc1cccc2c(N)c3c(nc12)CCCC3 (tested in a mixture with another compound)	–	·	·
c1ccc(CN2C3=NCCN3c3ccccc32)cc1	–	–	96
CCC(C)NC(=O)c1ccc(CSCc2cccc(F)c2)o1 (stereo not given)	–	–	–
COc1ccc(Cl)cc1S(=O)(=O)N1CCCC(C(=O)NCc2ccccn2)C1 (stereo not given)	–	–	–
Cc1cc(=O)n2nc(N3CCC(C(=O)NCCc4ccc(Cl)cc4)CC3)sc2n1	–	–	–
CN(C)CC(=O)Nc1nc(-c2ccccc2)cs1	–	–	–
CCCn1c(CCNC(=O)c2cccs2)nc2ccccc21	–	–	–
CCOc1ccc(NC2c3ccccc3C(=O)N2Cc2ccco2)cc1 (stereo not given)	–	–	98
SMILES	Glyco luc inh	T cell HTS	ALR H2O2 inh
O=C(CN1CCc2ccccc21)NCc1ccc2c(c1)OCO2	–	–	99
O=C(NNc1nc2c(F)cc(F)cc2s1)C1=COCCO1	–	–	98
O=C(NNC(=S)NC1CCCCC1)c1cccs1	–	–	?
O=S(=O)(NCC(c1ccco1)N1CCc2ccccc21)c1ccccc1 (stereo not given)	–	–	97.4
Nc1ccc(Nc2ccccc2)c(Cl)c1	–	–	100
S=c1[nH]nc(-c2ccncc2)n1/N=C/C=C/c1ccco1	–	–	–
CC(C)Cc1nc2ccc(N)cc2[nH]1	–	–	99.6
Cc1nc2cc(NCc3ccc(Cl)cc3)ccc2n1C	–	–	?
COC(=O)c1cc(CSc2nc3ccccc3c(=O)n2C)oc1C	–	–	–
Cn1cc(/C=C/c2cc[n+](C)cc2)c2cc(Cl)ccc21	–	–	·
CN(Cc1ccco1)S(=O)(=O)c1csc(C(N)=O)c1	–	–	–
Cc1ccc(C(=O)NC(=C(Cl)Cl)S(=O)(=O)c2ccc(Cl)cc2)cc1	54	–	–
NC(=S)NNc1ccnc2cc(Cl)ccc12	–	–	103
C=CCOc1cccc(/C=C\c2nc(O)c([N+](=O)[O-])c(=O)[nH]2)c1	–	–	–
COc1cc(NS(=O)(=O)c2ccc(NC(=O)COc3cccc(C)c3)cc2)nc(OC)n1	–	–	98
Cc1cccc(-n2c(O)c(C=Nc3cc(O)ccc3C)c3ccccc3c2=O)n1	–	–	·
Cc1ccccc1Cn1cc(CCC(=O)N2CCOCC2)c2ccccc21	–	–	–
O=C(CSc1nc(CCC2CCCC2)nc2ccccc12)NCc1ccc2c(c1)OCO2	–	–	100

Screening data as filed in PubChem BioAssay.
